# Reference: ChEMBL document CHEMBL2331439 (J Med Chem, 2013)
# Activity calls are given as the source filed them. The calls are words filed in the database; no cut-off is given here.
# Assays:
# [1] = biological target: T1, MAP kinase-activated protein kinase 2 (Homo sapiens, UniProt P49137); assay: Inhibition of recombinant MAPKAPK2 (unknown origin) by FRET-based Z'-LYTE assay
# [2] = biological target: Hepatocyte growth factor receptor (Homo sapiens) (UniProt P08581); assay: Inhibition of recombinant MET (unknown origin) at 5 uM by FRET-based Z'-LYTE assay
# Procedure, shortened: (§1)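 Single-point panel screen at 5 μM in duplicate. ATP is at the apparent Km of each kinase, and the Z'-LYTE FRET peptide substrate is used. Each point has two control wells: a protease control for interference with development and a fluorescence control for interference with the FRET read-out. Values above 100% are treated as maximal inhibition and values below 0% as none.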
# [3] = biological target: Insulin receptor (Homo sapiens) (UniProt P06213); assay: Inhibition of recombinant INSR (unknown origin) at 5 uM by FRET-based Z'-LYTE assay; procedure, shortened: as §1
# [4] = biological target: RAF proto-oncogene serine/threonine-protein kinase (Homo sapiens, UniProt P04049); assay: Inhibition of recombinant RAF1 (unknown origin) by cascade reaction assay
# [5] = biological target: Tyrosine-protein kinase Lck (Homo sapiens) (UniProt P06239); assay: Inhibition of recombinant LCK (unknown origin) at 5 uM by FRET-based Z'-LYTE assay; procedure, shortened: as §1
# [6] = biological target: Proto-oncogene tyrosine-protein kinase receptor Ret (Homo sapiens) (UniProt P07949); assay: Inhibition of recombinant RET (unknown origin) at 5 uM by FRET-based Z'-LYTE assay
# Procedure, shortened: (§2)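 Z'-LYTE FRET peptide (coumarin/fluorescein) phosphorylation was followed by protease development. Wells included a protease control for interference with development and a fluorescence control for interference with the FRET read. Values above 100% or below 0% were treated as maximal or no inhibition.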
# [7] = biological target: T2, Mitogen-activated protein kinase 1 (Homo sapiens, UniProt P28482); assay: Inhibition of recombinant MAPK1 (unknown origin) at 5 uM by FRET-based Z'-LYTE assay; procedure, shortened: as §1
# [8] = biological target: Vascular endothelial growth factor receptor 2 (Homo sapiens, UniProt P35968); assay: Inhibition of recombinant KDR (unknown origin) by FRET-based Z'-LYTE assay
# [9] = biological target: Serine/threonine-protein kinase PLK1 (Homo sapiens) (UniProt P53350); assay: Inhibition of recombinant PLK1 (unknown origin) at 5 uM by FRET-based Z'-LYTE assay; procedure, shortened: as §1
# [10] = biological target: Angiopoietin-1 receptor (Homo sapiens) (UniProt Q02763); assay: Inhibition of recombinant TEK (unknown origin) at 5 uM by FRET-based Z'-LYTE assay; procedure, shortened: as §2
# [11] = biological target: Casein kinase II subunit alpha (Homo sapiens) (UniProt P68400); assay: Inhibition of recombinant CSNK2A1 (unknown origin) at 5 uM by FRET-based Z'-LYTE assay; procedure, shortened: as §1
# [12] = biological target: Interleukin-1 receptor-associated kinase 4 (Homo sapiens) (UniProt Q9NWZ3); assay: Inhibition of recombinant IRAK4 (unknown origin) at 5 uM by FRET-based Z'-LYTE assay; procedure, shortened: as §1
# [13] = biological target: Serine/threonine-protein kinase PAK 4 (Homo sapiens) (UniProt O96013); assay: Inhibition of recombinant PAK4 (unknown origin) at 5 uM by FRET-based Z'-LYTE assay; procedure, shortened: as §1
# [14] = biological target: Fibroblast growth factor receptor 1 (Homo sapiens) (UniProt P11362); assay: Inhibition of recombinant FGFR1 (unknown origin) at 5 uM by FRET-based Z'-LYTE assay; procedure, shortened: as §1
# [15] = biological target: T1, MAP kinase-activated protein kinase 2; details: 5 uM
# [16] = biological target: RAC-alpha serine/threonine-protein kinase (Homo sapiens, UniProt P31749); assay: Inhibition of recombinant AKT1 (unknown origin) at 5 uM by FRET-based Z'-LYTE assay; procedure, shortened: as §1
# [17] = biological target: Serine/threonine-protein kinase Nek1 (Homo sapiens) (UniProt Q96PY6); assay: Inhibition of recombinant NEK1 (unknown origin) at 5 uM by FRET-based Z'-LYTE assay; procedure, shortened: as §1
# [18] = biological target: Protein kinase C beta type (Homo sapiens) (UniProt P05771); assay: Inhibition of recombinant PRKCB1 (unknown origin) at 5 uM by FRET-based Z'-LYTE assay; procedure, shortened: as §2
# [19] = biological target: Aurora kinase A (Homo sapiens) (UniProt O14965); assay: Inhibition of recombinant AURKA (unknown origin) at 5 uM by FRET-based Z'-LYTE assay; procedure, shortened: as §1
# [20] = biological target: Cyclin-dependent kinase 7/ cyclin H (Homo sapiens) (UniProt P51946+P50613); assay: Inhibition of recombinant CDK7/cyclin H/MNAT1 (unknown origin) at 5 uM after 1 hr by FRET-based adapta assay; type: protein-complex assay
# Procedure, shortened: (§3)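 After inhibitor and all reaction components are added, the reaction runs for 1 h. ADP formed by the kinase displaces an antibody-tracer complex, so reduced ADP gives a high TR-FRET signal. Inhibition is calculated against a control.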
# [21] = biological target: Activin receptor type-1B (Homo sapiens) (UniProt P36896); assay: Inhibition of recombinant ACVR1B (unknown origin) at 5 uM by FRET-based Z'-LYTE assay; procedure, shortened: as §1
# [22] = biological target: AMP-activated protein kinase (AMPK) alpha-1/beta-1/gamma-1 (Homo sapiens) (UniProt P54619+Q9Y478+Q13131); assay: Inhibition of recombinant AMPK A1/B1/G1 (unknown origin) at 5 uM by FRET-based Z'-LYTE assay; type: protein-complex assay; procedure, shortened: as §1
# [23] = biological target: Mitogen-activated protein kinase 8 (Homo sapiens) (UniProt P45983); assay: Inhibition of recombinant MAPK8 (unknown origin) at 5 uM by FRET-based Z'-LYTE assay; procedure, shortened: as §1
# [24] = biological target: Ribosomal protein S6 kinase alpha-3 (Homo sapiens) (UniProt P51812); assay: Inhibition of recombinant RPS6KA3 (unknown origin) at 5 uM by FRET-based Z'-LYTE assay; procedure, shortened: as §2
# [25] = biological target: Mast/stem cell growth factor receptor Kit (Homo sapiens) (UniProt P10721); assay: Inhibition of recombinant KIT (unknown origin) at 5 uM by FRET-based Z'-LYTE assay; procedure, shortened: as §1
# [26] = biological target: T2, Mitogen-activated protein kinase 1; assay: Competitive inhibition of recombinant ERK2 (unknown origin) by FRET-based Z'-LYTE assay
# [27] = biological target: cAMP-dependent protein kinase catalytic subunit alpha (Homo sapiens) (UniProt P17612); assay: Inhibition of recombinant PRKACA (unknown origin) at 5 uM by FRET-based Z'-LYTE assay; procedure, shortened: as §1
# [28] = biological target: 3-phosphoinositide-dependent protein kinase 1 (Homo sapiens) (UniProt O15530); assay: Inhibition of recombinant PDK1 (unknown origin) at 5 uM by FRET-based Z'-LYTE assay; procedure, shortened: as §1
# [29] = biological target: Phosphatidylinositol 4,5-bisphosphate 3-kinase catalytic subunit gamma isoform (Homo sapiens) (UniProt P48736); assay: Inhibition of recombinant PIK3CG (unknown origin) at 5 uM after 1 hr by FRET-based adapta assay; procedure, shortened: as §3
# [30] = biological target: Tyrosine-protein kinase JAK3 (Homo sapiens) (UniProt P52333); assay: Inhibition of recombinant JAK3 (unknown origin) at 5 uM by FRET-based Z'-LYTE assay; procedure, shortened: as §1
# [31] = biological target: Casein kinase I isoform gamma-2 (Homo sapiens) (UniProt P78368); assay: Inhibition of recombinant CSNK1G2 (unknown origin) at 5 uM by FRET-based Z'-LYTE assay; procedure, shortened: as §1
# T2 sequence (P28482 whole entry): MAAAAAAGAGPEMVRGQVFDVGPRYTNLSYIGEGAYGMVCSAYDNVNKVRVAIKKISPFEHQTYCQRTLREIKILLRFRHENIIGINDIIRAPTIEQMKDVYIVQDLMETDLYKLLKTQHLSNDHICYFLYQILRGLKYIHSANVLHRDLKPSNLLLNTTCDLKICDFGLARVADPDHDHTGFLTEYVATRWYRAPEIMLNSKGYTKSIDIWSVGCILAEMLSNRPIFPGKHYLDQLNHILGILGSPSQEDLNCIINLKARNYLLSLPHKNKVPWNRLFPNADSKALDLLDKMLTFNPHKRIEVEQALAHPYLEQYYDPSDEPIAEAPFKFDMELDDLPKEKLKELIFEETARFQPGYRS
# Chain of Casein kinase II subunit alpha (Homo sapiens) (P68400 whole entry, looked up): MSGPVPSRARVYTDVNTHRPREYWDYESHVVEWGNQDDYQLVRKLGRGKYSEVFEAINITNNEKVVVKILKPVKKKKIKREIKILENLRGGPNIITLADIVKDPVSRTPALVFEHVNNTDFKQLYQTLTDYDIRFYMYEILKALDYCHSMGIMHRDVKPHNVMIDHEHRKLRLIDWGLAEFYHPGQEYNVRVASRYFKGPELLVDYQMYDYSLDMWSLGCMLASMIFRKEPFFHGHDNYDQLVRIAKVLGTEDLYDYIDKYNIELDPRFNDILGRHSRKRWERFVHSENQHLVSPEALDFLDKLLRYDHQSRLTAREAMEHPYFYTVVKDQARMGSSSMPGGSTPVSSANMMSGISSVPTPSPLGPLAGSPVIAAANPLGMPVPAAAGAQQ
# Chain of Serine/threonine-protein kinase Nek1 (Homo sapiens) (Q96PY6 whole entry): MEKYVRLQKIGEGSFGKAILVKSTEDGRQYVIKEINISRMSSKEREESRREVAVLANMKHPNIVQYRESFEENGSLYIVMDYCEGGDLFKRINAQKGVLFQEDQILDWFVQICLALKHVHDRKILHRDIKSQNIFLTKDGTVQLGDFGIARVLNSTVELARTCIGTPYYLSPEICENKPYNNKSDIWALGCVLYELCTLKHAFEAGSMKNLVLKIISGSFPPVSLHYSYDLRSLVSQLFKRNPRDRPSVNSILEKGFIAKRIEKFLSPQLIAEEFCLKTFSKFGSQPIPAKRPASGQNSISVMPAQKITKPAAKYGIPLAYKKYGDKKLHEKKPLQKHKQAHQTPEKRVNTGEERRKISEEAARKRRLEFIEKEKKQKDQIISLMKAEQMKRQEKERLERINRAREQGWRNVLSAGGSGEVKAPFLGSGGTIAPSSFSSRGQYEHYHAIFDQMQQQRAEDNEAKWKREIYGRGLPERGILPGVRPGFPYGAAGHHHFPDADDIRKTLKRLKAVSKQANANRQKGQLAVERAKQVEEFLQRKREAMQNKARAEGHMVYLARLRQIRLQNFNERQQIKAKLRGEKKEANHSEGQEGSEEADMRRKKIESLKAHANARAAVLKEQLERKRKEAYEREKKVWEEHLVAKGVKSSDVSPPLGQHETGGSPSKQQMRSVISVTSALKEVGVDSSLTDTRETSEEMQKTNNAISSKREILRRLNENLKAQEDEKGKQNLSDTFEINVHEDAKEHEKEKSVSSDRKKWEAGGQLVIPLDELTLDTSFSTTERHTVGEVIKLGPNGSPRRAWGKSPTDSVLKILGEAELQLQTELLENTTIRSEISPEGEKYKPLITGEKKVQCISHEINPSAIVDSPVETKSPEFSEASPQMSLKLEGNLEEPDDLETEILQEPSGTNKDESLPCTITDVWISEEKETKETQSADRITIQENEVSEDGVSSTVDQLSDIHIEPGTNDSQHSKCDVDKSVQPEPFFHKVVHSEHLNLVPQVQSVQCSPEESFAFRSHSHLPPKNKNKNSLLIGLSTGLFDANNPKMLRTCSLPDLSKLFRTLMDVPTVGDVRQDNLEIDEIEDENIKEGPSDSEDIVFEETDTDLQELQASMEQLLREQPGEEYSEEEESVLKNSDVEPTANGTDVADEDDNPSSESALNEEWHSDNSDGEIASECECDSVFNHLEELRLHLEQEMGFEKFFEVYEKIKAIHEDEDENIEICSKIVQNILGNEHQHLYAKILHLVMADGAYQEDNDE
# Chain of Phosphatidylinositol 4,5-bisphosphate 3-kinase catalytic subunit gamma isoform (Homo sapiens) (P48736 whole entry, looked up, canonical isoform): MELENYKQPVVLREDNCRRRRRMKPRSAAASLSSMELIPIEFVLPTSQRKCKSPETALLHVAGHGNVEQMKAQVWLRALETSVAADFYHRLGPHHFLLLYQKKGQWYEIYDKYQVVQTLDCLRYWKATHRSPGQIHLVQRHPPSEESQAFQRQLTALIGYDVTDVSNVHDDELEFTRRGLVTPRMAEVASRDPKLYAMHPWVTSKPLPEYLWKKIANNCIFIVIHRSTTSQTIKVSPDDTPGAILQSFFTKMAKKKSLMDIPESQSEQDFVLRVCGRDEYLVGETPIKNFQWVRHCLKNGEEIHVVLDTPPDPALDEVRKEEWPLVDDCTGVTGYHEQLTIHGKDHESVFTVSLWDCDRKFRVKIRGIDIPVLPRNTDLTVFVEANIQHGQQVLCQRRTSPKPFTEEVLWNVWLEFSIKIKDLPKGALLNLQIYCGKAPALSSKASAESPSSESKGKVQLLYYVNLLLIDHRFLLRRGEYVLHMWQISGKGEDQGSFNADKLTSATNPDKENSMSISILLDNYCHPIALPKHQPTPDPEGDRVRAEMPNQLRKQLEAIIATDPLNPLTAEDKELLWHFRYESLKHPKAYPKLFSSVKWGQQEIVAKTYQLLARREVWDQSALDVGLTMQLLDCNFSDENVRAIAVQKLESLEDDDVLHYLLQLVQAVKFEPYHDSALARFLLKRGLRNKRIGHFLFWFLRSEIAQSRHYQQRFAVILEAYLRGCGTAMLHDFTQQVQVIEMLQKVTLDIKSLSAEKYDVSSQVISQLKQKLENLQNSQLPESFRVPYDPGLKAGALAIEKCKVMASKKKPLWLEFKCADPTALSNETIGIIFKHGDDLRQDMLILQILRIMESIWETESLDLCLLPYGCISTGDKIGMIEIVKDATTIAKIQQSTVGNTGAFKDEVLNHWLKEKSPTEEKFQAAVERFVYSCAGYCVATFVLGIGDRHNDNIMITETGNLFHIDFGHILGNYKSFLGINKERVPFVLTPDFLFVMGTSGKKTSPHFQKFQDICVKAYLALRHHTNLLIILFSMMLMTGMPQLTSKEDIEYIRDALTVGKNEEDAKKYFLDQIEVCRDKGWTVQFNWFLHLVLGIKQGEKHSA
# Chain of Interleukin-1 receptor-associated kinase 4 (Homo sapiens) (Q9NWZ3 whole entry): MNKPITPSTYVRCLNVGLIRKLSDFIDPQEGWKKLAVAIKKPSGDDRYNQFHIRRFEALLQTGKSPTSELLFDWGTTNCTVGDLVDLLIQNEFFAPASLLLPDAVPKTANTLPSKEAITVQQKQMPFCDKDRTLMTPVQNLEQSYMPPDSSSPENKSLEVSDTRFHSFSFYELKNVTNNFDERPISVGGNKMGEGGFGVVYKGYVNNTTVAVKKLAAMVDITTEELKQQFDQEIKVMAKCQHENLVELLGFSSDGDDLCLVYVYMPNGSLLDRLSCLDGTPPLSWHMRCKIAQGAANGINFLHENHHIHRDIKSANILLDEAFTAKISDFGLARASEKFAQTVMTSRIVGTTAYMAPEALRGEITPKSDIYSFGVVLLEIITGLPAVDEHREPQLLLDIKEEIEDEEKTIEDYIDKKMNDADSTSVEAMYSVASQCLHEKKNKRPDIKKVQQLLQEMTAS
# Chain of Angiopoietin-1 receptor (Homo sapiens) (Q02763 whole entry): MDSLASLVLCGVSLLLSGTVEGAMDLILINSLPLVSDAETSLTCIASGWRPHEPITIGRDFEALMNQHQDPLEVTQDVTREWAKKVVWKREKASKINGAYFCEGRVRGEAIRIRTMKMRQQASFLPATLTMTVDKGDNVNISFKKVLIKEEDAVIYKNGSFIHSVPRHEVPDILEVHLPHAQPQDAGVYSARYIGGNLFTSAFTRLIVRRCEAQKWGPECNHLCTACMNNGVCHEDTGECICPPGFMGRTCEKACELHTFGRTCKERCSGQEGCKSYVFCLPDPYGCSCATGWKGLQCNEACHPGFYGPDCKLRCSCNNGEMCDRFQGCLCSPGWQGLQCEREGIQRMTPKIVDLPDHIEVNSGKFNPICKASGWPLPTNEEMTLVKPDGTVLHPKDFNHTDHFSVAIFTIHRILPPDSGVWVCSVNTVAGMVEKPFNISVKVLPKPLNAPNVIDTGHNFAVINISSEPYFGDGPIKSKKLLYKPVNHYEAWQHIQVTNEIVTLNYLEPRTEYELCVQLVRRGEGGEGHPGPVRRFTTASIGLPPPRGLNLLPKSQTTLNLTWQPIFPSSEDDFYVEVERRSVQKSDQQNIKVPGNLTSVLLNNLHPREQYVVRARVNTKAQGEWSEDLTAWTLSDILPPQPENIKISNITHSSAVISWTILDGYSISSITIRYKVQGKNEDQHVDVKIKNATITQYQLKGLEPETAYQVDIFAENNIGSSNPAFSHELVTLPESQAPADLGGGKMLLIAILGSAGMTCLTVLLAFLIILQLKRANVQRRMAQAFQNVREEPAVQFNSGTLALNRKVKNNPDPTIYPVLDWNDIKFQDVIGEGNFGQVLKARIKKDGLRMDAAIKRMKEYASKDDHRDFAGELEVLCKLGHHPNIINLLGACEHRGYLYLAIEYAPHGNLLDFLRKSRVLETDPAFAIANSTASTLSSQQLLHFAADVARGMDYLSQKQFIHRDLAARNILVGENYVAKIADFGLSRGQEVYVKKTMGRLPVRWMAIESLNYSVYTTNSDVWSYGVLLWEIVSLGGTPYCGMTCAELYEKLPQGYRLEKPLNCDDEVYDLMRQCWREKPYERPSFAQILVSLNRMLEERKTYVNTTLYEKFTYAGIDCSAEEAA
structure (smiles),measurement,setting,value
O=C1/C(=C/c2ccccn2)CNC/C1=C\c1ccccn1,IC50,[1],6700 nM
same,inhibition,[2],75%
same,inhibition,[3],15%
same,IC50,[4],1600 nM
same,inhibition,[5],13%
same,inhibition,[6],21%
same,inhibition,[7],34%
same,IC50,[8],660 nM
same,inhibition,[9],-9%
same,inhibition,[10],51%
same,inhibition,[11],5%
same,inhibition,[12],5%
same,inhibition,[13],18%
same,inhibition,[14],66%
same,inhibition,[15],85%
same,inhibition,[16],107%
same,inhibition,[17],102%
same,inhibition,[18],91%
same,inhibition,[19],77%
same,inhibition,[20],3%
same,inhibition,[21],1%
same,inhibition,[22],95%
same,inhibition,[23],16%
same,inhibition,[24],77%
same,inhibition,[25],2%
same,inhibition,[26],Active
same,inhibition,[27],11%
same,inhibition,[28],54%
same,inhibition,[29],34%
same,inhibition,[30],15%
same,inhibition,[31],12%
